Here are results for two compounds from publication PMC10652724 (ACS Omega, 2023).

Usually IC50 stands for the point on the concentration scale where inhibition reaches its midpoint. A word on the CC50: it is the concentration giving 50% cytotoxicity. Higher therefore signals lower toxicity to the cells.

For one series, the system named is T. evansi Tansui. Nature of the series: In vitro trypanocidal activity, bloodstream forms, CellTiter-Glo. The series is classed as cell-based, Trypanosoma evansi.
The test system of another series is T. b. rhodesiense IL1501. The series is described as above. The series is classed as cell-based, Trypanosoma brucei rhodesiense.
Series [1] is described as follows: In vitro cytotoxicity, Cell Counting Kit-8. The series is classed as cell-based. The settings on record: bovine, MDBK cells (Madin–Darby bovine kidney). The essentials:
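MDBK cells (1 × 10^4 cells/mL) incubated at 37°C for 72 h with test compound in […] twofold serial dilutions, 100 down to 0.39 μg/mL. Cell Counting Kit-8 added; OD450 read before and after a further 4 h incubation. Done in three replicates. CC50 from nonlinear regression curve fit, reported as mean ± SD.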
Background: Formazan colour is commonly taken as a measure of viable cells.

The test system of another series is T. equiperdum IVM-t1. The experiment in a line: In vitro trypanocidal activity, bloodstream forms, CellTiter-Glo. The series is classed as cell-based, Trypanosoma equiperdum. In general terms: Cellular ATP, detected with luciferase, serves as a proxy for viable cell number.
A further series relates to T. b. gambiense IL1922. The series is described as above. The series is classed as cell-based, Trypanosoma brucei gambiense.
Series [2] relates to T. congolense IL3000. The series is described as above. Type of series: cell-based, Trypanosoma congolense.
For another series, the system named is T. b. brucei GUTat3.1. Described as above. The series is classed as cell-based, Trypanosoma brucei brucei.
The test system of series [3] is T. congolense IL3000. As to conditions: T. congolense IL3000 infected mice, cited from earlier work.
The conditions of series [4]: nitrofuran metabolite; cited from earlier work.

With `O=C1CN(/N=C/c2ccc([N+](=O)[O-])o2)C(=O)N1` [Nitrofurantoin, nitrofurantoin], the “Selectivity index (SI)” value in the series on T. evansi Tansui (CC50 of MDBK/IC50 of Tev Tansui) was found to be 44; with T. b. rhodesiense IL1501 (CC50 of MDBK/IC50 of Tbr IL1501) it was 43; in the series on T. equiperdum IVM-t1 (CC50 of MDBK/IC50 of Teq IVM-t1), 50; in the series on T. b. gambiense IL1922 (CC50 of MDBK/IC50 of Tbg IL1922), 39; with T. congolense IL3000 [2] (CC50 of MDBK/IC50 of Tc IL3000) it was 174; with T. b. brucei GUTat3.1 (CC50 of MDBK/IC50 of Tbb GuTat3.1), 48. The IC50 in the series with T. evansi Tansui (Trypanosoma evansi, 72 h, read-out: trypanocidal activity IC50 ± SD) was found to be 1.67 ± 0.07 µM; in the series with T. b. rhodesiense IL1501 (Trypanosoma brucei, RHODESIENSE, 72 h, read-out: trypanocidal activity IC50 ± SD) it was 1.69 ± 0.2 µM; with T. equiperdum IVM-t1 (Trypanosoma equiperdum, 72 h, read-out: trypanocidal activity IC50 ± SD) it was 1.45 ± 0.03 µM; in the series with T. b. gambiense IL1922 (Trypanosoma brucei, GAMBIENSE, 72 h, read-out: trypanocidal activity IC50 ± SD) it was 1.85 ± 0.23 µM; in the series with T. congolense IL3000 [2] (Trypanosoma congolense, 72 h, read-out: trypanocidal activity IC50 ± SD), 0.42 ± 0.05 µM; with T. b. brucei GUTat3.1 (Trypanosoma brucei, 72 h, read-out: trypanocidal activity IC50 ± SD), 1.51 ± 0.03 µM. The same compound showed a CC50 at 72 h in series [1] of 73 ± 36.1 µM. Moreover, in the series with T. congolense IL3000 [3], the minimum effective dose was 30 mg/kg. Further, in the series on T. congolense IL3000 [3] (dose ≥30 mg/kg), the survival and cure is 100%.
Regarding `NN1CC(=O)NC1=O` [1-aminihydantoin, 1-aminohydantoin], the “metabolite present in edible pig tissues” value in [4] is 3 to 8 µg/kg.
